# Bioassay records: PubChem BioAssay, Broad Institute
# Only some compounds are listed: those with a hit (about 1.4% of all), similar ones and a draw of the others.
# Dyrk1A ADPGlo = rat Dyrk1A kinase inhibitors, primary screen, biochemical, single point, plate reader; Dual specificity tyrosine-phosphorylation-regulated kinase 1A (Rattus norvegicus), Q63470; ADP-Glo luminescence, NFATc1 peptide; inhibition, % at 12.5 µM; 310,000 tested, 0.43% active; AID 504441, 2011; in the data active = inhibition above about 50%;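 note: plate controls were vehicle with enzyme for no effect and no enzyme for full effect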
# CAL PDZ FP-1 = CAL PDZ peptide-binding inhibitors, primary screen, biochemical, fluorescence polarization, Cer-tagged CAL PDZ, HTS. Golgi-associated PDZ and coiled-coil motif-containing protein (Homo sapiens), Q9HD26. purified CAL PDZ, TMR-peptide fluorescence polarization, 1 h. inhibition, % at 20 µM. 330,000 tested, 0.02% active;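 active = highest replicate inhibition of at least 40%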;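 note: plate controls were DMSO neutral control wells for no effect and unlabeled competitor peptide control wells for full effect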
#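 System: tagged CAL PDZ domain. Schedule: 1 h room-temperature incubation prior to read. Signal: fluorescence polarization (mP). Measure: percent inhibition from loss of millipolarization.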
# ARNT-TACC3 inh = disruptors of ARNT/TACC3 protein interaction, primary screen, biochemical, AlphaScreen, single concentration | inhibition, % at 9.99 µM | Transforming acidic coiled-coil-containing protein 3 (Homo sapiens), Q9Y6A5 | 390,000 tested, 0.66% active | AlphaScreen His-ARNT PAS-B/GST-TACC3 binding, luminescence; TACC3 fragment carries E629A point mutation;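 active = mean inhibition of replicates at least 50% and at least half of replicates each reaching 50%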;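 note: 0% = complete ARNT plus TACC3 wells and 100% = ARNT alone without TACC3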
# CAL PDZ FP-2 = untagged CAL PDZ binding inhibitors, primary screen, biochemical, fluorescence polarization, HTS; 300,000 tested, 0.92% active; inhibition, % at 24.9 µM; purified CAL PDZ, TMR-peptide fluorescence polarization, 1 h;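 active = mean inhibition of at least 30% with at least half of replicates also reaching 30%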;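 note: 0% = DMSO neutral control and 100% = excess unlabeled competitor peptide PRC23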
# Numbers without * were called inactive; · = not tested or not shown; + = active, no number.
SMILES,Dyrk1A ADPGlo,CAL PDZ FP-1,ARNT-TACC3 inh,CAL PDZ FP-2
CCOC(=O)N1CCC(=C(C#N)C(=O)Nc2cc(OC)ccc2OC)CC1,2,0,8,31*
COc1ccc(NC(=O)N2c3ccc(OC)cc3C(C)=CC2(C)C)cc1,20,-2,42,4
c1cc(N2CCCCC2)nc(N2CCCCC2)n1,·,-1,-6,·
O=C(CCCN1C(=O)/C(=C\c2ccccc2)SC1=S)Nc1ccc(O)cc1C(=O)O,0,-1,5,77*
COc1ccc(O)c(/C=N/n2c(-c3ccco3)csc2=Nc2cccnc2)c1,0,-2,62*,-2
CCC(=O)N1C[C@H](C)[C@H](OC)CN(C)C(=O)c2ccc(NC(=O)c3cnccn3)cc2OC[C@H]1C,·,·,-5,·
C[C@H](CO)N1C[C@H](C)[C@@H](CN(C)C(=O)CN(C)C)Oc2cc(C#CC(C)(C)O)ccc2S1(=O)=O,·,·,-11,·
O=C(CSc1nnc(SCc2ccc(Cl)cc2)s1)N/N=C/c1ccc(C(=O)O)cc1,-7,-3,-2,47*
CN(C)CC#Cc1ccc([C@H]2[C@@H](CO)N3CCCCN(C(=O)C4CC4)C[C@H]23)cc1,·,·,0,·
N#CCCN(C(=O)COC(=O)COc1ccccc1Cc1ccccc1)c1ccccc1,·,0,-3,44*
COc1ccccc1CNC(=O)C[C@@H]1C[C@@H]2c3cc(NC(=O)Cc4ccncc4)ccc3O[C@@H]2[C@H](CO)O1,·,·,41*,·
NC(=O)/C(=C\c1ccncc1)c1cccc2ccccc12,-1,-1,-7,74*
C=CCOc1ccccc1C(=O)/C=C1/C(=O)Nc2ccccc21,1,·,12,70*
Nc1ccc2ncccc2c1N,4,0,-1,-2
C=CCN=c1scc(-c2ccccc2)n1/N=C/c1ccccn1,2,0,47*,-2
C[C@H](CO)N1C[C@H](C)[C@H](CN(C)C(=O)C2CCCCC2)Oc2cc(-c3cccnc3)ccc2S1(=O)=O,·,·,10,·
Oc1ccccc1C=NNC(=S)Nc1ccc(F)cc1,-1,-3,+,-1
Cc1ccc(NC(=O)CSc2nnc(-c3ccco3)o2)cc1,1,-1,3,2
C[C@@H]1CN([C@@H](C)CO)C(=O)Cc2cc(NC(=O)Nc3ccc4c(c3)OCO4)ccc2O[C@H]1CN(C)Cc1ccc(C(=O)Nc2ccccc2N)cc1,·,·,23,·
C/C(CC(=O)Nc1ccccc1Br)=N\NC(=O)C(=O)N1CCCC1,2,0,6,108*
C[C@@H]1CN([C@H](C)CO)C(=O)Cc2cc(NS(=O)(=O)c3ccc(F)cc3)ccc2O[C@H]1CN(C)S(=O)(=O)c1ccc(F)cc1,·,·,12,·
Cc1cc(C(=O)Nc2cccc3c2O[C@H](CN(C)S(=O)(=O)c2ccc(F)cc2)[C@@H](C)CN([C@@H](C)CO)C3=O)n(C)n1,·,·,-1,·
COc1cc(CN2CCC(CO)(CCOc3ccccc3)CC2)cc(OC)c1,-2,0,-9,5
CCCCN(CC)S(=O)(=O)c1ccc(C(=O)Nc2nnc(COC)o2)cc1,-3,-3,29,0
O=[N+]([O-])c1ccc(O)c(/C=N/Nc2ccc(Cl)nn2)c1,1,-3,58*,-3
SMILES,Dyrk1A ADPGlo,CAL PDZ FP-1,ARNT-TACC3 inh,CAL PDZ FP-2
Cc1ccccc1C(=O)c1cccn1CC(=O)NCCC1=CCCCC1,1,0,-3,56*
Cc1cc(CN(C)C(=O)C2CCC(=O)N(CCc3cccc(F)c3)C2)on1 (configuration not stated),-8,0,-9,59*
COc1ccc(C(=O)c2sc(NC(C)C)nc2N)cc1OC,2,-2,-12,·
COc1cccc(-n2c(Cc3cc(=O)[nH]c(=O)[nH]3)nnc2SCC(=O)N2CCC(C)CC2)c1,4,0,-2,50*
COc1ccc(NC(=O)C2CCN(S(=O)(=O)c3ccc(OC)c(OC)c3)CC2)c(OC)c1,-7,-1,-2,-16
CCNc1nc(NCC)nc(C(=O)Nc2ccccc2)n1,5,-1,96*,-3
CCC[C@H](CN[C@@H](CNC)[C@H](C)CC)NCCc1cc(C(F)(F)F)cc(C(F)(F)F)c1,9,-3,10,-3
CC(C)c1ccc(CN2C(=O)c3ccccc3S2(=O)=O)cc1,·,-1,21,-1
Cc1ccc(S(=O)(=O)N(C)C(C)CCc2ccco2)cc1 (configuration not stated),-1,-1,-4,+
O=C(CSc1nnc(CNC(=O)c2ccccc2)o1)c1ccc(Cl)cc1,0,-1,-7,-7
CCN(C(=O)COc1ccccc1)C1CCCCC1,·,-1,-8,-2
C/C(CC(=O)Nc1ccccc1C)=N\NC(=O)Cc1csc(N)n1,3,-1,-6,44*
COc1ccc(NC(=O)NC2(C)CCS(=O)(=O)C2)cc1 (configuration not stated),2,-2,0,63*
CCOC(=O)N1CCN(C(=O)CNCc2cccs2)CC1,-2,-2,4,47*
NC(=S)N/N=C/c1ccccc1OC(=O)/C=C/c1ccccc1,3,0,34*,·
Cc1nnc2sc(SCc3ccc(Cl)cc3)nn2c1=O,5,-1,0,-2
Cc1cc(Cl)cc(C)c1OCCCCn1ccnc1,2,0,-6,·
CCOC(=O)C1CCN(c2nc(N)c3c(N)nc(SCC(=O)O)cc3c2C#N)CC1,9,2,52*,-5
CCOc1c(C)cc(S(=O)(=O)NCc2ccccn2)c(C)c1C,3,·,-2,67*
c1cncc(CSc2ccc(-c3ccc4c(c3)OCO4)nn2)c1,3,-2,3,46*
CN1CCCN(C(=O)c2cccc(Br)c2)CC1,-3,-1,-1,0
Cc1cccc(Cn2c(C)c(C)c3cc(C(=O)NCCN4CCOCC4)ccc32)c1,-3,-3,13,22
C[C@H](CO)N1C[C@H](C)[C@@H](CN(C)C(=O)Nc2ccc(F)cc2)Oc2ccc(NS(=O)(=O)c3ccccc3)cc2CC1=O,·,·,-21,·
O=C(CCN1CCCCC1)N[C@@H]1CC[C@@H](CCNC(=O)c2cc(Cl)cc(Cl)c2)O[C@@H]1CO,·,·,47*,·
COc1ccc(C)cc1NC(=O)Cn1c(=O)oc2ccccc21,-2,-1,-7,56*
COc1cccc(NC(=O)N[C@@H]2C=C[C@H](CC(=O)N3CCCCC3)O[C@H]2CO)c1,·,·,-8,·
Cc1cc(C)c(C(=O)N2CCCC(CNS(=O)(=O)N(C)C)C2)o1 (configuration not stated),-3,-1,0,-3
C[C@@H]1CN([C@@H](C)CO)C(=O)c2ccccc2-c2ccccc2CO[C@H]1CN(C)Cc1ccc(C(=O)O)cc1,·,·,-6,·
